Data set [1] in a line: Half life of compound in PBS buffer. In kind it is physicochemical.
In data set [2] the test system is HL-60. Description: Cytotoxicity against human HL60 cells assessed as reduction in cell viability incubated for 48 hrs in absence of ROS scavenger pyruvate by Alamar blue assay. In kind it is cell-based. The following applies: HL-60, 48 h. The method in brief:
(§1)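 HL-60, HEK293 and HeLa cells exposed to compound for 48 h with or without pyruvate as ROS scavenger; viability read by Alamar blue; IC50 in nM, mean of at least three replicates ± SEM.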
A general note: The colour change of resazurin is a common sign of viable cells or microbes.

Data set [3] is described as follows: Half life of compound in culture media in absence of ROS scavenger pyruvate. In kind it is physicochemical.
Data set [4] has as its system HEK293. Kind of data set: Cytotoxicity against human HEK293 cells assessed as reduction in cell viability incubated for 48 hrs in presence of ROS scavenger pyruvate by Alamar blue assay. In kind it is cell-based. The settings on record: HEK293, 48 h. The essentials: as §1
Data set [5] can be described thus: Half life in human HEK293 cells in absence of ROS scavenger pyruvate. In kind it is ADME, cell-based.
Data set [6] concerns HL-60. Description: Induction of apoptosis in human HL60 cells assessed as apoptotic cells at 0.1 to 10 uM in absence of ROS scavenger pyruvate by annexin V-FITC/propidium iodide staining based flow cytometry (reference value: 3 %). Format: functional. The method in brief: (§2)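 HL-60 cells in RPMI without pyruvate, treated 48 h at 10, 1 and 0.1 μM (vehicle 0.1% DMSO); annexin V/PI staining, flow cytometry gating singlets, apoptotic fraction taken as P4 + P5 populations; at least triplicates, mean ± SD; two-tailed unpaired t-test, p < 0.05.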

Data set [7] can be described thus: Ratio of IC50 for human HEK293 cells assessed as reduction in cell viability incubated for 48 hrs in presence of ROS scavenger pyruvate by Alamar blue assay to IC50 for human HEK293 cells assessed as reduction in cell viability incubated for 48 hrs in absence of ROS scavenger pyruvate by Alamar blue assay. The following applies: read-out: Ratio IC50. In kind it is cell-based. The method in brief: (§3)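 Ratio of 48 h Alamar blue IC50 values with versus without pyruvate as ROS scavenger, in HEK293 or HL-60 cells; each IC50 from at least three replicates.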

For data set [8], the system named is HEK293. Description: Cytotoxicity against human HEK293 cells assessed as reduction in cell viability incubated for 48 hrs in absence of ROS scavenger pyruvate by Alamar blue assay. The settings on record: HEK293, 48 h. Format: cell-based. The method in brief:
as §1

Data set [9] can be described thus: Prodrug activation in PBS buffer assessed as H2O2-mediated hydrolysis by measuring half life at pH 7.4 measured up to 24 hrs by RP-HPLC/UV analysis. Format: physicochemical. The settings on record: pH 7.4, 24 h.
Data set [10] relates to HeLa. Description: Cytotoxicity against human HeLa cells assessed as reduction in cell viability incubated for 48 hrs in absence of ROS scavenger pyruvate by Alamar blue assay. In kind it is cell-based. The method in brief:
as §1

Data set [11] in a line: Ratio of IC50 for human HL60 cells assessed as reduction in cell viability incubated for 48 hrs in presence of ROS scavenger pyruvate by Alamar blue assay to IC50 for human HL60 cells assessed as reduction in cell viability incubated for 48 hrs in absence of ROS scavenger pyruvate by Alamar blue assay. Format: cell-based, HL-60. The following applies: read-out: Ratio IC50. The essentials: as §3

Data set [12] can be described thus: Apparent intrinsic clearance in rat liver microsomes. Format: ADME, Microsome. The following applies: read-out: CLH. The essentials: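 Apparent intrinsic clearance (CL'int, mL/min/kg) determined in pooled rat liver microsomes.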
A general note: Liver microsomes are a subcellular fraction often used to study metabolism.

A short description of data set [13]: Stability of compound in human HEK293 cells preincubated for 24 hrs followed by compound addition and subsequent removal of HEK293 cells in absence of ROS scavenger pyruvate. In kind it is ADME, cell-based.
A short description of data set [14]: Toxicity in dark agouti rat model of collagen-induced arthritis assessed as adverse effect at 0.42 mg/kg, ip administered on day 17 and treated until day 31. Format: organism-based. The following applies: in vivo. The method in brief: (§4)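 Collagen-induced arthritis in dark agouti rats given daily i.p. doses from day 17 in 2% (v/v) DMSO vehicle; n = 8 per group. Tolerability followed as average body weight measured three times weekly, plus general health observation; animals removed early for high arthritis score or declining health.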

Data set [15] can be described thus: Half life in rat plasma. In kind it is ADME, cell-free. The essentials: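 Reconstituted freeze-dried rat plasma diluted 1:1 with PBS to pH 7.4, incubated at 37 °C; half-life determined.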
The test system of data set [16] is HeLa. Description: Cytotoxicity against human HeLa cells assessed as reduction in cell viability incubated for 48 hrs in presence of ROS scavenger pyruvate by Alamar blue assay. Format: cell-based. The method in brief: as §1
The subject of data set [17] is HL-60. Kind of data set: Induction of apoptosis in human HL60 cells assessed as apoptotic cells at 0.1 uM in absence of ROS scavenger pyruvate by annexin V-FITC/propidium iodide staining based flow cytometry (reference value: 3 %). Format: functional. The method in brief:
as §2

A short description of data set [18]: Half life in human HEK293 cells in presence of paraquat and absence of ROS scavenger pyruvate. In kind it is ADME, cell-based.
Data set [19] has as its system Rattus norvegicus. Kind of data set: Antiarthritic activity in dark agouti rat model of collagen-induced arthritis assessed as decrease in disease severity at 0.42 mg/kg, ip administered on day 17 and treated until day 31 by macroscopic observation analysis. In kind it is functional, organism-based. The method in brief: (§5)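 Dark agouti rats with collagen-induced arthritis; daily i.p. dosing from disease onset (day 17), doses equimolar to 0.3 mg/kg MTX, DMSO kept at 2% (v/v). Arthritis scored macroscopically three times weekly: 1 point per swollen toe, 1 per swollen foot knuckle, 5 for swollen ankle, 0–15 per limb, maximum 60 per rat. n = 8 per group, 10 for vehicle; mean ± SEM.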

The nature of data set [20]: Toxicity in dark agouti rat model of collagen-induced arthritis assessed as increase in body weight at 0.42 mg/kg, ip administered on day 17 and treated until day 31. Format: organism-based. The following applies: in vivo. The method in brief:
as §4

Data set [21] is described as follows: Permeability of compound across artificial lipid/oil/lipid tri-layer membrane by PAMPA assay. Background: The PAMPA barrier holds no transporters, so it reflects passive diffusion.
Data set [22] deals with HL-60. Kind of data set: Cytotoxicity against human HL60 cells assessed reduction in cell viability incubated for 48 hrs in presence of ROS scavenger pyruvate by Alamar blue assay. In kind it is cell-based. The settings on record: HL-60, 48 h. The method in brief: as §1
Data set [23] has as its system HL-60. Description: Cytotoxicity against human HL60 cells assessed as reduction in cell viability incubated for 48 hrs in presence of ROS scavenger pyruvate by Alamar blue assay relative to parent compound. In kind it is cell-based. The following applies: hl-60, 48 h.
The subject of data set [24] is Rattus norvegicus. Kind of data set: Antiarthritic activity in dark agouti rat model of collagen-induced arthritis assessed as decrease in disease severity at 0.3 mg/kg, ip administered on day 17 and treated until day 31 by macroscopic observation analysis. Format: functional, organism-based. The method in brief: as §5
Data set [25] in a line: Prodrug activation in PBS buffer assessed as H2O2-formation of methotrexate at pH 7.4 measured up to 24 hrs by RP-HPLC/UV analysis. In kind it is physicochemical. The following applies: pH 7.4, 24 h.
The nature of data set [26]: Toxicity in dark agouti rat model of collagen-induced arthritis assessed as increase in body weight at 0.38 mg/kg, ip administered on day 17 and treated until day 31. Format: organism-based. The following applies: in vivo. The essentials:
as §4

Data set [27] concerns Rattus norvegicus. Description: Antiarthritic activity in dark agouti rat model of collagen-induced arthritis assessed as decrease in disease severity at 0.38 mg/kg, ip administered on day 17 and treated until day 31 by macroscopic observation analysis. Format: functional, organism-based. The method in brief: as §5
Data set [28] is described as follows: Toxicity in dark agouti rat model of collagen-induced arthritis assessed as adverse effect at 0.38 mg/kg, ip administered on day 17 and treated until day 31. In kind it is organism-based. The settings on record: in vivo. The method in brief: as §4
A short description of data set [29]: Toxicity in dark agouti rat model of collagen-induced arthritis assessed as adverse effect at 0.36 mg/kg, ip administered on day 17 and treated until day 31. In kind it is organism-based. The settings on record: in vivo. The essentials: as §4
Data set [30] is described as follows: Toxicity in dark agouti rat model of collagen-induced arthritis assessed as increase in body weight at 0.36 mg/kg, ip administered on day 17 and treated until day 31. Format: organism-based. The following applies: in vivo. The essentials:
as §4

The test system of data set [31] is Rattus norvegicus. Description: Antiarthritic activity in dark agouti rat model of collagen-induced arthritis assessed as decrease in disease severity at 0.36 mg/kg, ip administered on day 17 and treated until day 31 by macroscopic observation analysis. Format: functional, organism-based. The essentials:
as §5

Calls of active or inactive are those of the source. The calls are words filed in the database; no cut-off is given here.

For `CN(Cc1cnc2nc(N)nc(NC(=O)OCc3ccc(B(O)O)cc3)c2n1)c1ccc(C(=O)N[C@@H](CCC(=O)O)C(=O)O)cc1`, the half-life (commonly the time in which the quantity being followed falls by half) was over 24 h in data set [1]; 3.4 h in data set [3]; 107 h in [5]; 16.4 h in [15]; 63.2 h in [18]. In addition, the IC50 (in general, the midpoint of a concentration-inhibition curve) with HL-60 [2] came to 0.0403 µM; in the data set with HEK293 [4], 0.192 µM; in the data set on HEK293 [8], 0.0629 µM; in the data set with HeLa [10], 0.156 µM; in the data set on HeLa [16], 0.194 µM; in the data set with HL-60 [22] it was 0.203 µM. For the same compound, the Activity was 17% in the data set with HL-60 [6], “Non-Toxic” in data set [14], 7% in the data set with HL-60 [17] and “Non-Toxic” in [20]. Moreover, the selectivity ratio at 48 h in data set [7] and in data set [11] was 5 throughout. Besides, the t1/2 worked out at 0.29 h in data set [9] and 16.1 h in data set [13]. Moreover, in data set [12], the CLint scaled worked out at 0.108 L/h/kg. The result in the data set on Rattus norvegicus [19] was Active. Also, the Papp (as a rule, the rate of passage across a membrane or cell layer, normalised by area and donor concentration) in [21] is under 15 nm/s. For the same compound, in the data set on HL-60 [23], the “fold change (FC)” value is reported as 20.

On to `CN(Cc1cnc2nc(N)nc(N)c2n1)c1ccc(C(=O)N[C@@H](CCC(=O)O)C(=O)O)cc1` [METHOTREXATE], for which the half-life in [1], in [3] and in data set [5] was over 24 h in each case. Besides, the IC50 in the data set on HL-60 [2] is 0.0089 µM; in the data set on HEK293 [4] it was 0.035 µM; in the data set with HEK293 [8], 0.0286 µM; with HeLa [10], 0.021 µM; with HeLa [16], 0.0593 µM; in the data set on HL-60 [22] it was 0.0098 µM. In addition, the figures for the Activity with HL-60 [6] and in the data set on HL-60 [17] were 17% and 14%, respectively. Besides, the CLint scaled in data set [12] was 0.09 L/h/kg. The result in the data set on Rattus norvegicus [24] was Active. Also, the Papp in data set [21] is under 15 nm/s.

Regarding `CN(Cc1cnc2nc(N)nc(NC(=O)OCc3ccccc3)c2n1)c1ccc(C(=O)N[C@@H](CCC(=O)O)C(=O)O)cc1`, the IC50 in the data set with HL-60 [2] and in the data set with HEK293 [8] was over 1 µM each time. Moreover, in data set [3], the half-life is over 24 h. Moreover, the t1/2 in data set [9] was over 24 h. For the same compound, the Drug metabolism entry in [25] was “Not Active”. For the same compound, the Papp in data set [21] is under 15 nm/s.

Turning to `Nc1nc(N)c2nc(CNc3ccc(C(=O)N[C@@H](CCC(=O)O)C(=O)O)cc3)cnc2n1` [AMINOPTERIN], the IC50 in the data set with HL-60 [2] came out at 0.0025 µM; in the data set with HeLa [10], 0.0083 µM; in the data set with HeLa [16], 0.0036 µM; with HL-60 [22], 0.003 µM.

Turning to `Nc1nc(N)c2nc(CN(Cc3ccc(B(O)O)cc3)c3ccc(C(=O)N[C@@H](CCC(=O)O)C(=O)O)cc3)cnc2n1`, the IC50 amounted to 0.0075 µM with HL-60 [2], 0.0192 µM with HeLa [10], 0.0422 µM in the data set with HeLa [16] and 0.0383 µM in the data set with HL-60 [22]. In addition, the Activity result in data set [26] and in data set [28] was “Non-Toxic” in each case. For the same compound, the outcome in the data set on Rattus norvegicus [27] was inactive.

As for `CN(Cc1cnc2nc(N)nc(N)c2n1)c1ccc(C(=O)N[C@@H](CCC(=O)N2CCSC2=O)C(=O)O)cc1`, the IC50 with HL-60 [2] came out at 0.04 µM; in the data set with HeLa [10], 0.164 µM; in the data set on HeLa [16], 0.207 µM; in the data set on HL-60 [22] it was 0.036 µM. Also, the Activity entry in data set [29] and in data set [30] was “Non-Toxic” throughout. For the same compound, the result with Rattus norvegicus [31] was inactive.

The values are drawn from ChEMBL document CHEMBL4613234, “Auxiliary in vitro and in vivo biological evaluation of hydrogen peroxide sensitive prodrugs of methotrexate and aminopterin for the treatment of rheumatoid arthritis” (Bioorg Med Chem, 2020).
